Results on two compounds are retold here after ChEMBL document CHEMBL5712087, “Targeting bromodomain-containing protein 4 (BRD4) inhibits MYC expression in colorectal cancer cells” (Neoplasia, 2019).

The source made the active and inactive calls. The rule behind the calls is not given here.

What all share (type): cell-based
The target in test [1] is T1, von Hippel-Lindau disease tumor suppressor/Bromodomain-containing protein 4 (Homo sapiens) (UniProt O60885+P40337). The test is described as follows: PROTAC activity at BRD4/VHL E3 ligase in human LS174T cells assessed as BRD4 protein degradation at 250 nM for 2 hrs by Western blot analysis. In short, it runs like this:
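LS174t cells were exposed to PROTAC for 2 h. For washout, the PROTAC was removed by changing the culture medium and cells were harvested 22 h later. BRD4 was assessed by western blot (15 µg lysate, 10% SDS-PAGE, chemiluminescence), normalised against GAPDH/β-actin.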

Test [2] deals with T1, von Hippel-Lindau disease tumor suppressor/Bromodomain-containing protein 4 (Homo sapiens). Kind of test: PROTAC activity at BRD4/VHL E3 ligase in human LS174T cells assessed as BRD4 protein degradation at 100 to 500 nM pretreated with proteasome inhibitor MG132 for 4 hrs by Western blot analysis. The conditions noted are these: dose 100-500 nM. In short, it runs like this:
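LS174t cells were pre-incubated for 4 h with the proteasome inhibitor MG132 (10 mM DMSO stock) before PROTAC addition. BRD4 was then immunoblotted from RIPA lysates (15 µg, 10% SDS-PAGE, nitrocellulose, primary 1:1,000 overnight at 4 °C), with GAPDH/β-actin as loading control.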

For test [3] the target is unchanged. The test is described as follows: PROTAC activity at BRD4/VHL E3 ligase in human HCT116 p53+/+ cells assessed as decrease in MYC protein expression at 5 to 10 uM for 24 hrs by Western blot analysis. The note with it: HCT-116, dose 5-10 µM. In short, it runs like this:
(§1)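 Eight CRC lines exposed 24 h to PROTAC at 5 or 10 µM (stocks 2 mM in DMSO, diluted in PBS or medium). Lysis in RIPA with protease/phosphatase inhibitors and 2.5 mmol/l DTT; 15 µg protein on 10% SDS-PAGE, semi-dry transfer to nitrocellulose. Anti-BRD4 or anti-MYC at 1:1,000 overnight at 4 °C; GAPDH or β-actin loading control; chemiluminescence.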

For test [4] the target is unchanged. The test is described as follows: PROTAC activity at BRD4/VHL E3 ligase in human HCT116 p53-/- cells assessed as decrease in BRD4 protein degradation at 5 to 10 uM for 24 hrs by Western blot analysis. The note with it: HCT-116, dose 5-10 µM. In short, it runs like this:
as §1
For orientation: Immunoblotting shows a protein as a band on a membrane.

For test [5] the target is unchanged. The test is described as follows: PROTAC activity at BRD4/VHL E3 ligase in human HCT116 p53-/- cells assessed as decrease in MYC protein expression at 5 to 10 uM for 24 hrs by Western blot analysis. The note with it: HCT-116, dose 5-10 µM. In short, it runs like this:
as §1

For test [6] the target is unchanged. The test is described as follows: PROTAC activity at BRD4/VHL E3 ligase in human fibroblast cells assessed as decrease in BRD4 protein degradation at 100 to 250 nM for 24 hrs by Western blot analysis. The conditions noted are these: dose 100-250 nM. In short, it runs like this:
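Normal human dermal fibroblasts in 10% FCS medium were treated with 100 or 250 nM PROTAC. BRD4 and MYC protein were assessed by western blot (15 µg RIPA lysate, 10% SDS-PAGE, primary 1:1,000 overnight at 4 °C), with GAPDH/β-actin as loading control.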

The target in test [7] is T2, Protein cereblon/Bromodomain-containing protein 4 (Homo sapiens) (UniProt O60885+Q96SW2). The test is described as follows: PROTAC activity at BRD4/Cereblon in human LS174T cells assessed as BRD4 protein degradation at 250 to 500 nM pretreated with thalidomide for 4 hrs by Western blot analysis. The conditions noted are these: dose 250-500 nM.
T2 sequence (Q96SW2 whole entry, looked up, other chains not shown): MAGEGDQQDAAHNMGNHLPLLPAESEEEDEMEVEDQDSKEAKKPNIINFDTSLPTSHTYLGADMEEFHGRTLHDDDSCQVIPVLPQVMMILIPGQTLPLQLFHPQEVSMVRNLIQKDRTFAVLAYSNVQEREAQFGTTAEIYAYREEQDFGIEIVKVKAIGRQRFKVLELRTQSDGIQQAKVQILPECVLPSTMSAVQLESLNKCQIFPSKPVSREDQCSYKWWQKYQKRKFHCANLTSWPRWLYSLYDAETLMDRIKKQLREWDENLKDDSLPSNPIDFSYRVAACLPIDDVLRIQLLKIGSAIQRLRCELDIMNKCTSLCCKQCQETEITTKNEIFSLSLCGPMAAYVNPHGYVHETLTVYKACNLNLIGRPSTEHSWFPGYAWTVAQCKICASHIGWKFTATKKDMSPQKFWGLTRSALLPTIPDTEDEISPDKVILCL
Test [8] concerns the target T2, Protein cereblon/Bromodomain-containing protein 4 (Homo sapiens). Kind of test: PROTAC activity at BRD4/Cereblon in human HT-29 cells assessed as decrease in MYC protein expression at 5 to 10 uM for 24 hrs by Western blot analysis. The conditions noted are these: dose 5-10 µM. In short, it runs like this:
as §1

For test [9] the target is unchanged. The test is described as follows: PROTAC activity at BRD4/Cereblon in human LS174T-dbet1 resistant cells assessed as BRD4 protein degradation at 500 to 1000 nM for 24 hrs by Western blot analysis. The conditions noted are these: dose 500-1000 nM.
Test [10] shares this target. Kind of test: PROTAC activity at BRD4/Cereblon in human COLO 320 cells assessed as decrease in MYC protein expression at 5 to 10 uM for 24 hrs by Western blot analysis. The note with it: dose 5-10 µM. In short, it runs like this:
as §1

Test [11] shares this target. The test is described as follows: PROTAC activity at BRD4/Cereblon in human LS174T cells assessed as BRD4 protein expression at 500 nM for 2 hrs and measured 22 hrs after washout by Western blot analysis. In short, it runs like this: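 LS174t cells exposed 2 h to PROTAC; for washout, medium replaced and cells collected 22 h later. BRD4 by immunoblot (15 µg lysate, 10% SDS-PAGE, anti-BRD4 1:1,000 overnight at 4 °C, GAPDH/β-actin control).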

T1 sequence (P40337 whole entry, looked up, other chains not shown): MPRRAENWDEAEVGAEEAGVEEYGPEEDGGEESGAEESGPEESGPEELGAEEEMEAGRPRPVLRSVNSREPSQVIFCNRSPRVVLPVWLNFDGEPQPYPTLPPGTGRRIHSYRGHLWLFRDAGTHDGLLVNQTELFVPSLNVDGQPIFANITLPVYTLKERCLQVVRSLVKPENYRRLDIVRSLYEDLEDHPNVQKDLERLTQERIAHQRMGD

For `Cc1ncsc1-c1ccc(CNC(=O)[C@@H]2C[C@@H](O)CN2C(=O)[C@@H](NC(=O)COCCOCCOCCNC(=O)C[C@@H]2N=C(c3ccc(Cl)cc3)c3c(sc(C)c3C)-n3c(C)nnc32)C(C)(C)C)cc1`, the result in [1], in test [3], in test [4], in test [5] and in [6] was Active. The result in test [2] was inactive.

In the case of `Cc1sc2c(c1C)C(c1ccc(Cl)cc1)=N[C@@H](CC(=O)NCCCCNC(=O)COc1cccc3c1C(=O)N(C1CCC(=O)NC1=O)C3=O)c1nnc(C)n1-2` (stereo partly specified), the result in test [7], in test [9] and in [11] was inactive. Besides, the outcome in [8] and in test [10] was Active.
